High-throughput results as filed in PubChem.
In the library only some 1% were active in any assay of this set; here they are far more common.
TLR4 MyD88 comp = blocks binding of human TLR4 to MyD88 | actives 0.18% (n = 200,000) | inhibition, % at 8.4 µM | O00206+Q99836 | AID 861 | HeLa CL3-4 TLR4/MyD88 BLA complementation, FRET ratio; in the data active means inhibition above about 25%
Target sequence (O00206 whole entry, looked up): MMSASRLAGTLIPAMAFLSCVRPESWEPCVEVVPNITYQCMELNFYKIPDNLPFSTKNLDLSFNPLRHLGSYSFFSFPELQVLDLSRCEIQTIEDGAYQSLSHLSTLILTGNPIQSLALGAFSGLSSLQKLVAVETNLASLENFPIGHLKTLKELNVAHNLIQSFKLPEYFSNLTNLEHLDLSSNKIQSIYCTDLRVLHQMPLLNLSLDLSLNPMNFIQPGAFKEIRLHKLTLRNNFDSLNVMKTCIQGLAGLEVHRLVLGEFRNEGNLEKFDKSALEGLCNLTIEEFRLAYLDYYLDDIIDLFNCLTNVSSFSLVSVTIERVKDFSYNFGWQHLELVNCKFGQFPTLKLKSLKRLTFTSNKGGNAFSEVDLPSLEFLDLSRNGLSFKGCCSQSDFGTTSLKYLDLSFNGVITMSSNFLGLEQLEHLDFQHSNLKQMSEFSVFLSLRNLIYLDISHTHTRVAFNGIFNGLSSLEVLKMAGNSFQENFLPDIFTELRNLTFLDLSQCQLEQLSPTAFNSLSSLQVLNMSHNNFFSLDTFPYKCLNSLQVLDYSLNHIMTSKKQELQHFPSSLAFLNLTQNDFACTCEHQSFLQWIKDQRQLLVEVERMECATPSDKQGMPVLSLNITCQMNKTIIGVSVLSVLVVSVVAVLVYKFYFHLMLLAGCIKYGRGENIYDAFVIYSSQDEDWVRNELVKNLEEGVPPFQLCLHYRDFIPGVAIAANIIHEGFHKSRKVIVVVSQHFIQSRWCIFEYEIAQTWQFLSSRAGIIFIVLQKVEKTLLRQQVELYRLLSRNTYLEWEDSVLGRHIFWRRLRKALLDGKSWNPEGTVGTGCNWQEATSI
Target sequence (Q99836 whole entry, looked up): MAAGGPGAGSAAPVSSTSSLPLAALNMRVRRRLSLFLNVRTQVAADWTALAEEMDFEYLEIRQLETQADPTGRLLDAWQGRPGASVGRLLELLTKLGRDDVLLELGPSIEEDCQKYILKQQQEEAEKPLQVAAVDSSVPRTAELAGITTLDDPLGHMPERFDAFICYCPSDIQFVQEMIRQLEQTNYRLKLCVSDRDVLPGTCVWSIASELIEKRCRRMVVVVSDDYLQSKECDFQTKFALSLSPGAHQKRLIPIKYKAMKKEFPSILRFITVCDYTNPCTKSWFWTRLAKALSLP
Hsp70 act = transcriptional activators of Hsp70; activation, % at 10 µM; AID 1203; actives 0.04% (n = 200,000); HeLa Hsp70 promoter luciferase reporter, luminescence; scaled: vehicle 0, proteasome-inhibitor control 100%;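 active means activation above the mean across all tested compounds plus 3 SD, cutoff set per campaign, cut at about 5.5% in these data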
NOD2 RIPK2 PPI = NOD2-RIPK2 protein interaction inhibition. O43353. CHO BLA complementation NOD2-RIPK2, CCF4 ratio. inhibition, % at 4.98 µM. actives 0.38% (n = 360,000); in the data active means inhibition above about 21%
TLR9-MyD88 inh = TLR9-MyD88 interaction inhibition | actives 0.21% (n = 340,000) | inhibition, % at 4.98 µM | Q9NR96+Q99836 | AID 504734 | CHO BLA complementation TLR9-MyD88, CCF4 FRET ratio;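 active means inhibition above the mean over all tested compounds plus 3 SD, cut at about 21% in these data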
bCat nuc transl = modulators of beta-catenin nuclear translocation. HeLa beta-catenin nuclear translocation, immunofluorescence imaging. nuclear translocation activity, % at 5 µM. actives 0.3% (n = 190,000). AID 1665;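 active means nuclear translocation activity above 50% at 5 µM, with a well cell count of 50 or more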;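 further: per-cell ratio of nuclear to cytoplasmic median beta-catenin stain intensity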
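Technique: fluorescence imaging of beta-catenin antibody stain plus DAPI / Material: human HeLa cell line / Incubation: compound treatment 24 h, 37°C, 5% CO2 / Read-out basis: % activation of per-cell nuclear versus cytoplasmic median beta-catenin signal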
MT stabilize HCS = stabilizes microtubules in HeLa cells | HeLa tubulin immunostaining HCS, 24 h; share of cells brighter than vehicle mean+2SD | actives 0.83% (n = 200,000) | % tubulin-high responders, % at 10 µM;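 active means plate Z-score above 3 for both tubulin-high and condensed-nucleus cell shares, with cell loss under 80%, at 10 µM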;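 further: anti alpha tubulin signal scored within the nucleus-defined area of each cell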
TLR4 MyD88 cnf = TLR4-MyD88 interaction inhibition confirmed | HeLa CL3-4 BLA complementation, CCF4 FRET ratio | actives 50% (n = 350) | AID 941 | inhibition, % at 8.4 µM | shares compounds with TLR4 MyD88 comp;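 active means mean inhibition across three repeat runs above about 25% carried over from the earlier screen, limit read from the data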
BLA inh HeLa = counter-screen for TLR4-MyD88 inhibitors: beta-lactamase reporter inhibitors. shares compounds with TLR4 MyD88 comp. HeLa BLA reporter, CCF4 FRET ratio. actives 63% (n = 350). inhibition, % at 8.4 µM;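 active means mean inhibition over three repeats above about 26% taken from the earlier screen, limit read from the data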;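 further: HeLa cells stably expressing beta-lactamase reporter as counterscreen for TLR4-MyD88 inhibitors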
Hits are given with their value; n = inactive; x = no result shown.

SMILES | TLR4 MyD88 comp | Hsp70 act | NOD2 RIPK2 PPI | TLR9-MyD88 inh | bCat nuc transl | MT stabilize HCS | TLR4 MyD88 cnf | BLA inh HeLa
COc1cc(/C=C(/C#N)c2nc3ccccc3[nH]2)ccc1OCC(=O)Nc1ccccc1C(C)C | 77 | n | n | n | n | n | 80 | 113
COc1ccc(C2C=C(c3ccc(Br)cc3)Nc3nc(N4C(=O)CCC4=O)nn32)cc1 (stereo unspecified) | n | n | n | n | n | n | x | x
CC1=NOC(=O)/C1=C\c1ccc(-c2ccccc2Br)o1 | 25.9 | n | n | n | n | n | n | n
Nc1nnc(-c2cc3c(ccc4ccccc43)oc2=O)s1 | 38 | n | x | x | n | n | 31 | 58
COc1cc(/C=C(/C#N)c2nc3ccccc3[nH]2)ccc1OCC(=O)Nc1ccccc1C | 83 | n | n | n | n | n | 80 | 107
COCCCN(C(=O)Cc1ccc(S(=O)(=O)N2CCOCC2)s1)c1c(N)n(Cc2ccccc2)c(=O)[nH]c1=O | x | x | n | n | x | x | x | x
Cc1nc(C(F)(F)F)ccc1C(=O)N1CCCC(C)(C(=O)O)C1 (stereo unspecified) | x | x | n | x | x | x | x | x
O=C(NCc1cccnc1)c1cc(C2CCCN(C(=O)c3cccs3)C2)on1 (stereo unspecified) | x | x | n | x | x | x | x | x
Nc1ccccc1C(=O)NCc1ccco1 | x | x | n | n | x | x | x | x
Cc1ccc(-c2cc(C(=O)Nc3ccccc3C)c3ccccc3n2)o1 | 28 | n | n | n | n | n | n | n
O=C(NCc1cccnc1)C1CCN(S(=O)(=O)c2cc([N+](=O)[O-])ccc2Cl)CC1 | x | x | n | n | x | x | x | x
CNc1nc(SC)nc2ccccc12 | n | n | n | n | n | n | x | x
O=C(c1ccccc1F)n1c2c(c3ccccc31)CCCC2 | x | x | n | n | x | x | x | x
O=C(COC(=O)c1c2c(nc3ccccc13)/C(=C/c1ccco1)CC2)NC1CCCC1 | 45 | n | n | n | n | n | 45 | 69
O=C(NCc1ccco1)c1ccccc1F | 26.5 | n | n | n | n | n | n | n
Cc1ccc(N=Cc2c(O)c3ccccc3n(C)c2=O)cc1 | x | x | n | n | x | x | x | x
CCOc1ccc(CCNC(=O)C2CC(=O)N(c3ccc4c(c3)OCCO4)C2)cc1OCC (stereo unspecified) | x | x | n | n | x | x | x | x
CCOC(=O)C1(C)CCN1C(=O)CSc1ccccc1 (stereo unspecified) | x | x | n | x | x | x | x | x
Cc1ccc(C)c(N2C(=N)S/C(=C\c3ccc(-c4ccccc4C(=O)O)o3)C2=O)c1 | 26.1 | n | n | n | n | n | n | n
CCN(CC)c1ccc(/C=C/c2nc3ccccc3s2)cc1 | 56 | n | x | x | x | n | 48 | 76
COc1ccc(C(C(=O)NC(C)(C)C)n2c(-c3ccc(C(F)(F)F)cc3)nc3ccccc32)cc1 (stereo unspecified) | x | x | n | x | x | x | x | x
COc1ccccc1-c1nnc(NC(=O)C(C)C)s1 | 27 | n | n | n | n | n | n | n
CN(C)c1ccc(-n2cccc2/C=C/[N+](=O)[O-])cc1 | n | n | n | n | n | n | x | x
CCOC(=O)Cc1csc(NC(=O)Cc2cccs2)n1 | 26 | n | n | n | n | n | n | n
CC1=NN(C(=S)Nc2ccccc2)C(c2ccccc2)C1 (stereo unspecified) | n | n | n | n | x | n | x | x
SMILES | TLR4 MyD88 comp | Hsp70 act | NOD2 RIPK2 PPI | TLR9-MyD88 inh | bCat nuc transl | MT stabilize HCS | TLR4 MyD88 cnf | BLA inh HeLa
COc1ccc(C2C=C(c3cccs3)Nc3nc(CCCO)nn32)cc1 (stereo unspecified) | 32 | n | x | x | n | n | 33 | 56
Cc1ccc(F)cc1NC(=O)C1CC(=O)N(Cc2ccccc2)C1 (stereo unspecified) | x | x | n | n | x | x | x | x
O=C(Nc1nc(-c2ccccc2)cs1)c1ccccc1NS(=O)(=O)c1ccc(F)cc1 | 26 | n | n | n | n | n | n | n
O=S(=O)(Nc1cc2nc3ccccc3nc2n1Cc1ccccc1)c1ccc(Cl)cc1 | 36.4 | n | 43.8 | n | n | n | 33.0 | 65.6
CC(C)(C)C(=O)Nc1ccc(C(=O)CSc2nnc(C3CC3)n2C2CC2)cc1 | x | x | n | n | x | x | x | x
O=C(COC(=O)c1ccc(S(=O)(=O)N2CCCCC2)cc1)NCc1ccc(F)cc1 | x | x | n | n | x | x | x | x
O=C(/C=C/c1ccc(N2CCC(c3ccccc3)=N2)cc1)c1ccccc1 | 38 | n | x | x | x | n | n | n
Cc1ccc(NC(=O)c2ncn(CCCNCC(C)c3ccccc3)n2)cc1C (stereo unspecified) | x | x | n | n | x | x | x | x
Cc1ccc(N=Cc2sc(O)c3ccccc23)cc1 | 39.3 | n | n | n | n | n | n | 52.0
CC1=C(C(=O)O)N2C(=O)C(NC(=O)c3ccc(F)cc3)C2SC1 (stereo unspecified) | x | x | n | n | x | x | x | x
N#CCC(=O)Nc1ccc(C(=O)OCC(=O)N(C2CCCCC2)C2CCCCC2)cc1 | x | x | n | n | x | x | x | x
C=CCOc1nc(-c2ccncc2)nc2ccccc12 | 25.5 | n | n | n | n | n | n | n
COc1ccc(OC)c(-n2c(-c3cccc(O)c3)n[nH]c2=S)c1 | 30 | n | n | n | n | n | n | n
CN1CCN(Cn2cc(/C=C/C(=O)c3ccccc3)c3ccccc32)CC1 | 28 | n | 33 | 23 | n | n | n | 34
COc1ccc(/C=C/C(=O)c2c(O)cc(C)oc2=O)c(OC)c1 | n | n | n | n | n | n | x | x
CCN(CC)c1ccc2cc(-c3nc4ccccc4[nH]3)c(=O)oc2c1 | 40 | n | 45 | 37 | n | n | 64 | 78
COC(=O)c1ccc(-c2sc3nc(N4CCOCC4)c4c(c3c2N)CCCC4)o1 | 27.5 | n | x | x | n | n | n | 51.9
CC1(C)CC(=O)C(CSC(=O)c2ccccc2)C(=O)C1 | x | x | n | n | x | x | x | x
O=S(=O)(NCc1ccccc1)c1ccc(Cl)cc1 | n | n | n | n | x | n | x | x
NNc1nc2ccc(Cl)cc2s1 | n | n | n | n | n | n | x | x
CC(C)N(c1ccccc1)c1ccc(NC(=O)COC(=O)CCN2C(=O)c3cccc([N+](=O)[O-])c3C2=O)cc1 | 25.1 | n | n | n | n | n | n | n
Cc1sc2nc(CN3CCC(C)CC3)nc(Cl)c2c1C | 28 | n | x | x | n | n | 32 | n
CCOc1cc(CNc2ccc3c(c2)OCCO3)cc(Br)c1OCC(N)=O | n | n | n | n | n | n | x | x
Cc1cccc(-n2c3nc(=O)[nH]c(=O)c-3cc3cc([N+](=O)[O-])ccc32)c1 | n | n | n | n | n | n | x | x
CC(C)CSC1=NSC2=NC(=O)/C(=C\c3coc4ccccc4c3=O)C(=N)N12 | 43.2 | n | n | n | x | n | n | 30.6
COc1ccc(S(=O)(=O)N2CCCCCC2)cc1NC(C)C(=O)Nc1ccc(NC(C)=O)cc1 (stereo unspecified) | x | x | n | n | x | x | x | x
O=C1CNC(=O)/C1=C\N1CCCCC1 | 28.9 | n | n | n | n | n | n | n
